Ends that are not written are not given here.
What was measured:
[1] = Cytosolic peptide stability assay; settings: for half-life: human, s9; for A02-SL9 epitope half-life reduced by (fold vs control): average of 4 experiments, Fig 3B
[2] = system: chymotryptic activity of proteasomes; assay: Proteasome chymotryptic activity in live PBMC; type: cell-based, human; settings: PI pretreatment 30 min 37°C, increasing concentrations, Fig 1C
Procedure, shortened: (§1)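 Fresh PBMC were isolated from HIV-negative donor buffy coats by Ficoll-Hypaque and pretreated for 30 min at 37°C with increasing concentrations of test compound (DMSO solutions). Digitonin (0.0025% final) was added, then Suc-LLVY-Amc (chymotryptic) or BocLRR-Amc (tryptic), each at 50 µmol/L. Fluorescence was read every 5 min at 37°C. Maximum slope, minus no-cell background, was expressed as % of the DMSO control. MG-132 (10 µmol/L) was used as the specificity control. Data are from 6–8 donors.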

[3] = system: tryptic activity of proteasomes; assay: Proteasome tryptic activity in live PBMC; type: cell-based, human; settings: increasing concentrations, Fig 1C
Procedure, shortened: as §1

aminopeptidase = assay: Aminopeptidase activity in live PBMC; type: cell-based, human; settings: for Effect on aminopeptidase activities: live PBMC, increasing concentrations, Fig 1C
[4] = system: caspase-like activity of proteasomes; assay: Proteasome caspase-like activity in live PBMC; type: cell-based, human; settings: PI pretreatment 30 min 37°C, Fig 1C
[5] = system: proteasomal and aminopeptidase activities; assay: Proteasomal and aminopeptidase activities in PBMC; type: cell-based, human; settings: unpublished data
[6] = system: HLA-matched B cells infected with VSVg-pseudotyped HIV; type: cell-based, human
[7] = system: purified mouse or human 20S proteasomes; settings: ref [30]–[32]; cited from earlier work
PBMC cytosolic extracts = assay: HIV epitope processing assay; type: biochemical, human
in vitro = settings: human, s9

CC[C@H](C)[C@H](NC(=O)[C@H](C)N)C(=O)N[C@@H](Cc1ccccc1)C(=O)N[C@@H](CCC(N)=O)C(=O)N[C@@H](CO)C(=O)N[C@@H](CO)C(=O)N[C@@H](CCSC)C(=O)N[C@H](C(=O)N[C@@H](CCCCN)C(=O)O)[C@@H](C)O [ATK9]
half-life [1]: 37.2 min

COC(=O)N[C@H](C(=O)N[C@@H](Cc1ccccc1)[C@@H](O)CN(Cc1ccc(-c2ccccn2)cc1)NC(=O)[C@@H](NC(=O)OC)C(C)(C)C)C(C)(C)C [Atazanavir]
Effect on chymotryptic activity of proteasome [2]: did not change | Effect on proteasome tryptic activity [3]: not affected | Effect on aminopeptidase activities (aminopeptidase): no change | A02-SL9 epitope half-life reduced by (fold vs control) ([1]; PBMC extracts pretreated with 2 µM or 5 µM PI): 1.33 fold

CC(C)C[C@H](NC(=O)[C@@H](O)[C@H](N)Cc1ccccc1)C(=O)O [Bestatin]
Aminopeptidase activity reduced by (fold compared to the control) (aminopeptidase; 120 µM): 20 fold | Aminopeptidase activity, max slope of fluorescence emission (aminopeptidase; PBMC, 120 µM inhibitor, Leu-amc, control max slope 145.35): 7.25

CC(C)CN(C[C@@H](O)[C@H](Cc1ccccc1)NC(=O)O[C@H]1CO[C@H]2OCC[C@H]21)S(=O)(=O)c1ccc(N)cc1 [Darunavir]
Effect on chymotryptic activity of proteasome [2]: did not change | Effect on proteasomal caspase-like activity [4]: not affected | Effect on proteasome tryptic activity [3]: not affected | Effect on aminopeptidase activities (aminopeptidase): no change

CC(C)Nc1cccnc1N1CCN(C(=O)c2cc3cc(NS(C)(=O)=O)ccc3[nH]2)CC1 [Delavirdine]
Effect on the proteasomal and aminopeptidase activities [5]: did not have any significant effect

CC(C)(C)NC(=O)[C@@H]1CN(Cc2cccnc2)CCN1C[C@@H](O)C[C@@H](Cc1ccccc1)C(=O)N[C@H]1c2ccccc2C[C@H]1O [Indinavir]
Effect on proteasomal caspase-like activity [4]: not affected | Effect on proteasome tryptic activity [3]: not affected | Effect on aminopeptidase activities (aminopeptidase): no change | Killing of HIV-infected cells by A11-ATK9 CTL, reduced by (fold vs DMSO) [6]: 3 fold | Killing of HIV-infected cells by B57-KF11 CTL, reduced by (fold vs DMSO) [6]: 1.9 fold

CC[C@H](C)[C@H](NC(=O)[C@@H](NC(=O)[C@H](CCC(=O)O)NC(=O)[C@@H]1CCCN1C(=O)[C@H](CO)NC(=O)[C@H](Cc1ccccc1)NC(=O)[C@H](C)NC(=O)[C@@H](N)CCCCN)C(C)C)C(=O)N1CCC[C@H]1C(=O)N[C@@H](CCSC)C(=O)N[C@@H](Cc1ccccc1)C(=O)O [KF11]
half-life [1]: 25.7 min

Cc1c(O)cccc1C(=O)N[C@@H](CSc1ccccc1)[C@H](O)CN1C[C@H]2CCCC[C@H]2C[C@H]1C(=O)NC(C)(C)C [Nelfinavir]
Effect on proteasomal caspase-like activity [4]: not affected | Effect on killing of HIV-infected cells by B57-ISW9 CTL [6]: had no effect | Killing of HIV-infected cells by A11-ATK9 CTL, reduced by (fold vs DMSO) [6]: 4.8 fold | Killing of HIV-infected cells by B57-ISW9 CTL, inhibited (fold vs DMSO) [6]: 1.2 fold | Killing of HIV-infected cells by B57-KF11 CTL, reduced by (fold vs DMSO) [6]: 2.44 fold | Lysis of HIV-infected cells by B57-TW10 CTL, decreased (fold vs DMSO) [6]: 1.46 fold | Activity of purified mouse or human 20S proteasomes and proteasome activity in immortalized cells [7]: inhibit | A02-SL9 epitope half-life reduced by (fold vs control) ([1]; […]): 1.25 fold

CC(C)c1nc(CN(C)C(=O)N[C@H](C(=O)N[C@@H](Cc2ccccc2)C[C@H](O)[C@H](Cc2ccccc2)NC(=O)OCc2cncs2)C(C)C)cs1 [Ritonavir]
Effect on proteasomal caspase-like activity [4]: did not enhance | ISW9 as % of total peptides (PBMC cytosolic extracts; 3ISW9 degradation, 10 µM PI, 60 min, 3% in control): 14% | Production of A25-QW11 epitope from 3ISW9 (PBMC cytosolic extracts; supplemental figure 3): reduced | Production of B15-HL9 epitope from 3ISW9 (PBMC cytosolic extracts; supplemental figure 3): reduced | Kinetics of killing and maximum lysis by B57-ISW9 CTL [6]: enhanced | Kinetics of killing and maximum lysis by B57-KF11 CTL [6]: slower and the maximum lysis reduced | Activity of purified mouse or human 20S proteasomes and proteasome activity in immortalized cells [7]: inhibit | Cytosolic stability of optimal epitopes derived from CMV, HCV, Influenza or EBV ([1]; several peptides, unpublished data): increasing

CC(C)(C)NC(=O)[C@@H]1C[C@@H]2CCCC[C@@H]2CN1C[C@@H](O)[C@H](Cc1ccccc1)NC(=O)[C@H](CC(N)=O)NC(=O)c1ccc2ccccc2n1 [Saquinavir]
2-ISW9 ([…]) precursor production vs control or Kaletra treatment (PBMC cytosolic extracts; 3ISW9 degradation, 10 µM): at least twice less | Activity of purified mouse or human 20S proteasomes and proteasome activity in immortalized cells [7]: inhibit

Nc1ccn([C@@H]2CS[C@H](CO)O2)c(=O)n1 [lamivudine, Lamivudine]
Effect on the proteasomal and aminopeptidase activities [5]: did not have any significant effect

ISPRTLNAW [ISW9]
half-life (in vitro): 14.8 min
